Sampled rows, rich in hits. Any-hit rate of the full collection: about 3.8%.
MPTP block – mitochondrial permeability transition pore inhibitors, primary screen, biochemical, isolated mouse mitochondria, absorbance. Ca2+ swelling absorbance, 30 min. inhibition, % at 10 µM. actives 1.4% (n = 360,000);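 active means inhibition of 50% or more, scaled per plate between neutral and stimulator controls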;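 further: 0% = DMSO wells given calcium and 100% = 1 mM EGTA wells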
Beta2AR agonist – beta2AR agonists driving receptor internalization, primary screen, cell-based, FAP fluorogen, flow cytometry; actives 0.43% (n = 340,000); response, % (concentration not given with the values); Am2.2-beta2AR cells; AID 504454, 2011; Beta-2 adrenergic receptor (Homo sapiens), P07550;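 active means response above a set limit, near 3 SD of response in nonfluorescent compounds, cut at about 42% in these data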
Target sequence (P07550 whole entry, looked up): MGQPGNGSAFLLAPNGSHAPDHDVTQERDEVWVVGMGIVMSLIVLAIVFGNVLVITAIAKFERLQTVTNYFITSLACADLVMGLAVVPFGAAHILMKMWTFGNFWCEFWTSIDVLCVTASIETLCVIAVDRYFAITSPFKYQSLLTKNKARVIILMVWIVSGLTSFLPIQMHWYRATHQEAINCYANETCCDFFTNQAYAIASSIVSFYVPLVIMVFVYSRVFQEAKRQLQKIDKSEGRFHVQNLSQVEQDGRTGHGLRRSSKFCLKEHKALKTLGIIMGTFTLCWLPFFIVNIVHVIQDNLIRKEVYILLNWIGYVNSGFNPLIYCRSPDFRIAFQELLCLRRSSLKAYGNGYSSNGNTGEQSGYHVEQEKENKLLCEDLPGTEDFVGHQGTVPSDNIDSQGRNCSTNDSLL
Exocytosis inh – LAMP-1 surface exposure blockers, TALL-104 cells – cell-based, flow cytometry, MLPCN library, primary screen. actives 0.66% (n = 360,000). TALL-104 LAMP-1 surface exposure; cells stimulated with thapsigargin and PMA. AID 651702, 2012. inhibition, % at 10 µM;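 active means inhibition above about 55%, limit read from the data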
V-ATPase pHluor – regulators of yeast V-ATPase proton pumping, primary screen, pHLuorin cytosolic pH fluorescence; S. cerevisiae; actives 0.37% (n = 350,000); response, % at 10 µM; in the data active means response mostly above about 7.3%, no sharp cut-off; inactive means mostly below about 5.4%; further: actives read high
T cell HTS – modulators of CD8 T cell-vesicle binding, primary screen, mouse 2C CD8+ T cells, flow cytometry | AID 2052, 2009 | response (vesicle binding), % at 7 µM | 2C CD8+ T cell-vesicle binding; stronger effect = lower value | actives 0.068% (n = 330,000);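 active means response, share of CD8 T cells binding vesicles, and their 90th percentile fluorescence all below set limits, cut at about 80% in these data, passing the limit was not always enough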;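 further: values below 100% mean blocked vesicle binding to the CD8+ T cells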
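Test system: purified 2C TCR transgenic mouse naive CD8+ T cells. Probe or stimulus: QL9-peptide-loaded Drosophila micro-vesicles bearing Ld, ICAM-1 and B7-1. Incubation: binding step 1.5 h, 37 °C, antibody labelling 20 min, ice. Measured by: flow cytometry of vesicle-bound cells.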
rCAG binder – binders of r(CAG) RNA repeats, primary screen, biochemical, fluorescence | r(CAG) RNA repeat, TO-PRO-1 dye displacement fluorescence | inhibition, % at 3 µM | actives 1.3% (n = 370,000);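 active means inhibition above the plate cutoff, the mean of all test compounds on that plate plus 3 SD, cut at about 35% in these data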;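 further: 0% = DMSO alone and 100% = 100 µM mitoxantrone as full dye displacement; higher means more dye released from RNA so lower well fluorescence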
Beta2AR ag CP1 – beta2AR agonists via receptor internalization, confirmation, cell-based, FAP fluorogen, flow cytometry, single point, cherry pick 1 | shares compounds with Beta2AR agonist | Am2.2-beta2AR cells, FAP surface receptor; stronger effect = lower value | actives 25% (n = 1,100) | AID 540358, 2011 | percent response (surface receptor), % at 10 µM;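 active means surface receptor percent response at or below 58%, roughly 3 SD from nonfluorescent compounds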
FAP fluor counter – counter-screen for beta-2AR agonists: fluorescence in Am2.2 cells. 1,100 tested, under 10 active. FAP fluorogen flow cytometry, fluorescence counterscreen; stronger effect = lower value. calls only at 10 µM. shares compounds with Beta2AR agonist. AID 588765;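 active means percent response below a set limit in fluorescence channel 1 and below 50% in channel 8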
VATPase regulator – yeast V-ATPase proton pumping modulators, confirmation, S. cerevisiae, pH-sensitive GFP, second cherry-pick; shares compounds with V-ATPase pHluor; S. cerevisiae pHLuorin cytosolic pH, V-ATPase proton transport; response, % at 10 µM; actives 2% (n = 980); AID 602197, 2012; in the data active means response above about 24%;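 further: plate controls were vehicle wells for no effect and positive control wells for full effect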
Rh123 counter – fluorescence retest of MPTP screen hits in isolated mitochondria, single concentration | membrane potential, Rhodamine 123 fluorescence | actives 78% (n = 5,000) | inhibition, % at 10 µM | shares compounds with MPTP block; in the data active means inhibition above about 22%;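 further: 0% = DMSO vehicle and 100% = positive control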
MPTP abs DR – mitochondrial permeability transition pore inhibitors, dose response, biochemical, absorbance, uHTS hits; actives 58% (n = 780); IC50, µM; AID 651561, 2012; isolated mitochondria swelling; shares compounds with MPTP block; in the data active means IC50 below about 20 µM
MPTP counter DR – fluorescent counter-screen in isolated mitochondria, dose response, counter-screen for MPTP inhibitor project, biochemical, fluorescence, uHTS hits; shares compounds with MPTP block; isolated mitochondria counterscreen, fluorescence read-out; IC50, µM; actives 49% (n = 780); in the data active means IC50 below about 80 µM
An asterisk follows results filed as active; i = inactive; · = no result given.

SMILES	MPTP block	Beta2AR agonist	Exocytosis inh	V-ATPase pHluor	T cell HTS	rCAG binder	others
COC(=O)C1=C(c2cccc(OCc3ccccc3)c2)C[C@@H]2CC[C@H]1N2C(=O)NCc1cccc(F)c1	1	54*	5	8	457	3	Beta2AR ag CP1=46*;FAP fluor counter=i
OC(c1cccc(Cl)c1)(c1cccc(Cl)c1)C1CN2CCC1CC2 (stereo unspecified)	72*	59*	-2	0	268	8	Beta2AR ag CP1=90;FAP fluor counter=i;Rh123 counter=-10
CNCCC(Oc1ccc(C(F)(F)F)cc1)c1ccccc1 (stereo unspecified)	·	9	5	0	394	13	Beta2AR ag CP1=109;FAP fluor counter=i
O=P(OCCCl)(OCCCl)OCCCl	·	·	·	·	·	1
Cc1ccc(C2C(S(C)(=O)=O)=C(O)C(=O)N2c2ccccc2)cc1 (stereo unspecified) (tested in a mixture with another compound)	-1	9	0	7.7*	291	8	VATPase regulator=-1
O=C1NC(=O)N(c2ccc(Cl)cc2)C(=O)/C1=C\c1ccc(Sc2nc3ccccc3[nH]2)o1	47	2	-2	-8	264	49*
CCCC(=O)N1c2ccc(Cl)cc2C(c2ccccc2)=NCC1C(=O)NC(C)(C)C (stereo unspecified)	·	·	·	·	·	0
O=C(c1ccccc1)N1Cc2cc(Br)ccc2-n2nncc2C1	·	·	·	·	·	2
C/C(=N\N1CCCCCC1)c1c(O)n(-c2ccc(C)cc2)c(=O)[nH]c1=O	-1	-4	-2	8.7*	177	-7	VATPase regulator=-4
CC1(O)CCC2C3CCC4=CC(=O)CCC4(C)C34OC4CC21C (stereo unspecified)	2	-13	-1	1	·	0
Cc1cc(OCC(=O)N2CCC(C(=O)O)(c3ccccc3)CC2)c2c(C)c(C)c(=O)oc2c1	-1	2	-4	10*	292	33	VATPase regulator=0
C/C(=N\Nc1ccccc1)c1c(O)n(-c2ccccc2)c(=O)[nH]c1=O	2	-3	2	-4	433	3
COc1ccc(/C=C2\C(=O)NC(=S)N(C)C2=O)cc1C	-3	-9	-1	1	234	26
COC(=O)C1=C(c2cccc(OCc3ccccc3)c2)C[C@@H]2CC[C@H]1N2C(=O)NCc1ccccc1	1	10	-6	10	338	-2
CNC(=O)Oc1cccc2ccccc12	2	7	-1	-1	137	-3
COc1ccccc1N=Cc1c(O)n(C)c(=O)n(C)c1=O	-2	1	7	0	176	-1
CCCCN1CCN(C(=O)COc2cc(=O)n(C)c3ccccc23)CC1	·	·	·	·	·	1
Cc1ccsc1/C=C1\C(=O)NC(=S)N(C)C1=O	9	55*	7	11*	143	9	VATPase regulator=45*
C/C(=N\N1CCCCCC1)c1c(O)n(-c2ccc(Cl)cc2)c(=O)[nH]c1=O	0	-13	2	-1	330	-2
O=C(NCCN1CCC2(CC1)C(=O)NCN2c1ccccc1)c1ccc(Cl)cc1	·	·	·	·	·	1
OC(CNCc1ccccc1)c1ccc(Cl)cc1 (stereo unspecified)	0	-2	7	2	·	-1	Beta2AR ag CP1=98;FAP fluor counter=i
Cc1ccc2nc(N3CCN(C)CC3)[nH]c2c1	1	-4	-1	12*	230	1	VATPase regulator=0
O=C(NC1CCCCC1)N1Cc2cc(Br)ccc2-n2nncc2C1	·	·	·	·	·	1
CCN(CC)c1ccc(C=C2C(=O)NC(=S)NC2=O)cc1	9	51*	-4	6	72	-1
CC(=O)NC(Cc1ccc(N(CCCl)CCCl)cc1)C(=O)NC(C(=O)O)C(C)C (stereo unspecified)	-1	-5	1	-1	271	0
SMILES	MPTP block	Beta2AR agonist	Exocytosis inh	V-ATPase pHluor	T cell HTS	rCAG binder	others
Clc1cc(Cl)cc(CN2Cc3ccccc3-n3nncc3C2)c1	·	·	·	·	·	-2
COc1cccc(-c2ccc3c(c2)C2c4cnnn4-c4ccccc4C(=O)N2CC3)c1 (stereo unspecified)	·	·	·	·	·	4
CNCC[C@H](Oc1cccc2ccccc12)c1cccs1	94*	50*	42	-3	439	12	Beta2AR ag CP1=102;FAP fluor counter=i;Rh123 counter=-13;MPTP abs DR=3.9*;MPTP counter DR=68*
O=C(NCCN1CCC2(CC1)C(=O)NCN2c1ccccc1)c1cccs1	·	·	·	·	·	2
O=C(Nc1ccc(F)cc1)c1c(O)c2c(n(Cc3ccccc3)c1=O)CCCC2	-2	4	6	10.0*	248	1	VATPase regulator=4
Cc1ccccc1CN1CCNCC1	0	1	1	11*	154	-3	VATPase regulator=1
COc1ccc(Cl)cc1N=Cc1c(O)n(C)c(=O)n(C)c1=O	0	57*	-4	-5	156	-1
CC1CCC(C(C)C)C(OC(=O)Cn2c(COc3ccccc3)[n+](C)c3ccccc32)C1 (stereo unspecified)	39	11	84*	-3	38	10
C[C@]1(O)CC[C@H]2[C@@H]3CCC4=CC(=O)CC[C@]4(C)[C@@]3(F)[C@@H](O)C[C@@]21C	2	4	-5	9.2*	·	-1	VATPase regulator=1
C/C(=N\Nc1ccccc1)c1c(O)[nH]c(=O)[nH]c1=O	2	5	-2	16*	i	1	VATPase regulator=-3
CCCCCn1c(NC(=O)c2ccco2)c(C(=O)OCC)c2nc3ccccc3nc21	3	-13	0	11*	132	·
CN1c2ccc(Br)cc2[C@@H]2NCC[C@@H]2[C@@H]1CO	·	·	·	·	·	2
